According to ChEMBL document CHEMBL5058577, “EUbOPEN Chemogenomics Library 2 (Multiplex)” (2022):

System: Fibroblast
Experiment: Multiplex assay against human fibroblast
Format: toxicity, cell-based
How it was run: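 Live cells were stained at seeding with Hoechst33342, BioTracker Green Microtubule Cytoskeleton Dye, MitoTracker Red and Annexin V Alexa Fluor 680, then imaged on a CQ1 microscope at 37°C and 5% CO2 after compound addition. CellPathfinder machine-learning gating split cells into Hoechst high-intensity objects or normal cells. Normal cells were split into healthy, pyknosed or fragmented nuclei, and pyknosed cells into mitotic or apoptotic. Tubulin, mitochondrial-mass and membrane-permeability phenotypes are per cents of healthy-nucleus cells.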

[1] = 12 h, 1 µM, compound concentration 1 uM, replicate 1
[2] = 12 h, 1 µM, compound concentration 1 uM, replicate 2
[3] = 12 h, 10 µM, compound concentration 10 uM, replicate 1
[4] = 12 h, 10 µM, compound concentration 10 uM, replicate 2
[5] = 24 h, 1 µM, compound concentration 1 uM, replicate 1
[6] = 24 h, 1 µM, compound concentration 1 uM, replicate 2
[7] = 24 h, 10 µM, compound concentration 10 uM, replicate 1
[8] = 24 h, 10 µM, compound concentration 10 uM, replicate 2
[9] = 48 h, 1 µM, compound concentration 1 uM, replicate 1
[10] = 48 h, 1 µM, compound concentration 1 uM, replicate 2
[11] = 48 h, 10 µM, compound concentration 10 uM, replicate 1
[12] = 48 h, 10 µM, compound concentration 10 uM, replicate 2

SMILES: O=C1[C@H](Cc2ccc(O)cc2)N2C(=O)CCN(C(=O)NCc3ccccc3)[C@H]2CN1Cc1cccc2ccccc12
- Population Apoptotic (%) [1]: 32%
- Population Fragmented Nuclei (%) [1]: 18%
- Population Healthy Nuclei (%) [1]: 57%
- Population Hoechst High Intensity Objects (%) [1]: 3%
- Population Membrane Permeable-Phenotype (%) [1]: 0%
- Population Mitochondria Different-Phenotype (%) [1]: 11%
- Population Mitotic Cells (%) [1]: 67%
- Population Normal (%) [1]: 96%
- Population Pyknosed Nuclei (%) [1]: 24%
- Population Tubulin-Different-Phenotype (%) [1]: 47%
- Total Cell Count [1]: 160
- Population Apoptotic (%) [2]: 30%
- Population Fragmented Nuclei (%) [2]: 27%
- Population Healthy Nuclei (%) [2]: 45%
- Population Hoechst High Intensity Objects (%) [2]: 2%
- Population Membrane Permeable-Phenotype (%) [2]: 5%
- Population Mitochondria Different-Phenotype (%) [2]: 13%
- Population Mitotic Cells (%) [2]: 69%
- Population Normal (%) [2]: 97%
- Population Pyknosed Nuclei (%) [2]: 26%
- Population Tubulin-Different-Phenotype (%) [2]: 58%
- Total Cell Count [2]: 152
- Population Apoptotic (%) [3]: 35%
- Population Fragmented Nuclei (%) [3]: 18%
- Population Healthy Nuclei (%) [3]: 58%
- Population Hoechst High Intensity Objects (%) [3]: 8%
- Population Membrane Permeable-Phenotype (%) [3]: 0%
- Population Mitochondria Different-Phenotype (%) [3]: 24%
- Population Mitotic Cells (%) [3]: 64%
- Population Normal (%) [3]: 91%
- Population Pyknosed Nuclei (%) [3]: 23%
- Population Tubulin-Different-Phenotype (%) [3]: 84%
- Total Cell Count [3]: 146
- Population Apoptotic (%) [4]: 45%
- Population Fragmented Nuclei (%) [4]: 23%
- Population Healthy Nuclei (%) [4]: 45%
- Population Hoechst High Intensity Objects (%) [4]: 9%
- Population Membrane Permeable-Phenotype (%) [4]: 8%
- Population Mitochondria Different-Phenotype (%) [4]: 15%
- Population Mitotic Cells (%) [4]: 55%
- Population Normal (%) [4]: 90%
- Population Pyknosed Nuclei (%) [4]: 30%
- Population Tubulin-Different-Phenotype (%) [4]: 83%
- Total Cell Count [4]: 144
- Population Apoptotic (%) [5]: 42%
- Population Fragmented Nuclei (%) [5]: 16%
- Population Healthy Nuclei (%) [5]: 62%
- Population Hoechst High Intensity Objects (%) [5]: 3%
- Population Membrane Permeable-Phenotype (%) [5]: 3%
- Population Mitochondria Different-Phenotype (%) [5]: 7%
- Population Mitotic Cells (%) [5]: 57%
- Population Normal (%) [5]: 96%
- Population Pyknosed Nuclei (%) [5]: 21%
- Population Tubulin-Different-Phenotype (%) [5]: 49%
- Total Cell Count [5]: 158
- Population Apoptotic (%) [6]: 28%
- Population Fragmented Nuclei (%) [6]: 30%
- Population Healthy Nuclei (%) [6]: 47%
- Population Hoechst High Intensity Objects (%) [6]: 2%
- Population Membrane Permeable-Phenotype (%) [6]: 7%
- Population Mitochondria Different-Phenotype (%) [6]: 8%
- Population Mitotic Cells (%) [6]: 71%
- Population Normal (%) [6]: 97%
- Population Pyknosed Nuclei (%) [6]: 22%
- Population Tubulin-Different-Phenotype (%) [6]: 58%
- Total Cell Count [6]: 147
- Population Apoptotic (%) [7]: 44%
- Population Fragmented Nuclei (%) [7]: 15%
- Population Healthy Nuclei (%) [7]: 62%
- Population Hoechst High Intensity Objects (%) [7]: 10%
- Population Membrane Permeable-Phenotype (%) [7]: 1%
- Population Mitochondria Different-Phenotype (%) [7]: 44%
- Population Mitotic Cells (%) [7]: 55%
- Population Normal (%) [7]: 89%
- Population Pyknosed Nuclei (%) [7]: 21%
- Population Tubulin-Different-Phenotype (%) [7]: 83%
- Total Cell Count [7]: 141
- Population Apoptotic (%) [8]: 64%
- Population Fragmented Nuclei (%) [8]: 25%
- Population Healthy Nuclei (%) [8]: 47%
- Population Hoechst High Intensity Objects (%) [8]: 7%
- Population Membrane Permeable-Phenotype (%) [8]: 13%
- Population Mitochondria Different-Phenotype (%) [8]: 21%
- Population Mitotic Cells (%) [8]: 35%
- Population Normal (%) [8]: 92%
- Population Pyknosed Nuclei (%) [8]: 26%
- Total Cell Count [8]: 137
- Population Apoptotic (%) [9]: 62%
- Population Fragmented Nuclei (%) [9]: 22%
- Population Healthy Nuclei (%) [9]: 59%
- Population Hoechst High Intensity Objects (%) [9]: 7%
- Population Membrane Permeable-Phenotype (%) [9]: 2%
- Population Mitochondria Different-Phenotype (%) [9]: 7%
- Population Mitotic Cells (%) [9]: 37%
- Population Normal (%) [9]: 92%
- Population Pyknosed Nuclei (%) [9]: 17%
- Population Tubulin-Different-Phenotype (%) [9]: 54%
- Total Cell Count [9]: 164
- Population Apoptotic (%) [10]: 54%
- Population Fragmented Nuclei (%) [10]: 37%
- Population Healthy Nuclei (%) [10]: 45%
- Population Hoechst High Intensity Objects (%) [10]: 5%
- Population Membrane Permeable-Phenotype (%) [10]: 5%
- Population Mitochondria Different-Phenotype (%) [10]: 6%
- Population Mitotic Cells (%) [10]: 45%
- Population Normal (%) [10]: 94%
- Population Tubulin-Different-Phenotype (%) [10]: 48%
- Total Cell Count [10]: 135
- Population Apoptotic (%) [11]: 85%
- Population Fragmented Nuclei (%) [11]: 21%
- Population Healthy Nuclei (%) [11]: 58%
- Population Hoechst High Intensity Objects (%) [11]: 15%
- Population Membrane Permeable-Phenotype (%) [11]: 0%
- Population Mitochondria Different-Phenotype (%) [11]: 50%
- Population Mitotic Cells (%) [11]: 14%
- Population Normal (%) [11]: 84%
- Population Pyknosed Nuclei (%) [11]: 20%
- Population Tubulin-Different-Phenotype (%) [11]: 85%
- Total Cell Count [11]: 124
- Population Apoptotic (%) [12]: 66%
- Population Fragmented Nuclei (%) [12]: 32%
- Population Healthy Nuclei (%) [12]: 53%
- Population Hoechst High Intensity Objects (%) [12]: 10%
- Population Membrane Permeable-Phenotype (%) [12]: 5%
- Population Mitochondria Different-Phenotype (%) [12]: 38%
- Population Mitotic Cells (%) [12]: 33%
- Population Normal (%) [12]: 89%
- Population Pyknosed Nuclei (%) [12]: 14%
- Population Tubulin-Different-Phenotype (%) [12]: 94%
- Total Cell Count [12]: 119
